≈ marks a conversion by molar mass, not a printed value.
Key:
Vero [1] = test: Inhibition of Tomioka strain of herpes simplex virus( Tomioka strain of HSV-1) by quantitative CPE reduction assay in vero cells; assay type: functional, cell-based, Human alphaherpesvirus 1
Summary of the method: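 Vero cells in EMEM with 2% FBS, 3-fold compound dilutions, infected with HSV-1 Tomioka at about 100 TCID50 per well. After 3 days at 37 °C in 5% CO2, cells stained with neutral red for 45 min. Dye eluted in pH 4.2 citrate-ethanol, A550 read. Cell control set to 100% and blank to 0%; IC50 is the concentration giving 50% OD. Quadruplicate.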

CCRF-CEM [2] = test: Inhibitory activity against 1RF strain of HIV-1 by plaque reduction assay in CEM cells; assay type: functional, cell-based
Summary of the method: (§1)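 CEM cells pregrown in RPMI 1640 with 10% FCS; HIV-1 RF strain, 32-100 CCID50 units per 0.1 mL, added together with test compound. Incubated 7 days at 37 °C in 5% CO2. CPE inhibition read by MTT dye uptake; IC50 derived. Triplicate.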

HFF [3] = test: Minimum cytotoxic concentration against uninfected HFF cells; assay type: functional, Homo sapiens
Summary of the method: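 Uninfected HFF cells under MEM with 2% FBS in 0.25% agarose overlay with test compound, 5 days at 37 °C in 5% CO2. Examined microscopically for gross morphologic changes, then treated with MTT and 30% SDS; highest concentration 320 μg/mL. Value is the minimum concentration giving morphologic change. Triplicate.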

HFF [4] = test: Selectivity index is the ratio between IC50 (Anti-VZV Activity (DM625 in HFF Cells)) and minimum cytotoxic concentration (against HFF cells) values of the compound; assay type: functional
Vero [5] = test: Cytotoxic concentration to uninfected vero cells; assay type: functional, Chlorocebus sabaeus
Summary of the method: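 Uninfected Vero cells were run through the same neutral red dye-uptake method as the antiviral test: 3-fold dilutions in EMEM with 2% FBS, 3 days at 37 °C in 5% CO2, A550 read. CC50 is the concentration giving 50% of the cell-control OD. Quadruplicate.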

HFF [6] = test: Inhibitory activity against DM625 strain of zoster virus(VZV) by plaque reduction assay in HFF cells; assay type: functional, cell-based; details: Homo sapiens
CCRF-CEM [7] = test: Cytotoxic concentration against uninfected CEM cells; assay type: functional, Homo sapiens
Summary of the method: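 Uninfected CEM cells in RPMI 1640 with 10% FCS, exposed to test compound for 7 days at 37 °C in 5% CO2. Cytotoxicity measured by MTT dye uptake and expressed as CC25. Triplicate.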

CCRF-CEM [8] = test: compound tested for inhibitory activity by plaque reduction assay against HIV-1 in CEM cells; assay type: functional, cell-based; details: Homo sapiens
CCRF-CEM [9] = test: compound tested for anti-HIV-1 activity by plaque reduction assay against HIV-1 in CEM cells; assay type: functional; details: Homo sapiens; summary of the method: as §1
CCRF-CEM [10] = test: Compound tested for inhibitory activity by plaque reduction assay against HIV-1RF strain in CEM cells; assay type: functional, cell-based; details: Homo sapiens; summary of the method: as §1
[11] = Chlorocebus sabaeus, Vero, read-out: IC50
[12] = Homo sapiens, CCRF-CEM, read-out: IC50
[13] = Chlorocebus sabaeus, Vero, read-out: CC50

Compound	IC50 (Vero [1]; [11]) [µg/mL]	IC50 (CCRF-CEM [2]; [12]) [µg/mL]	CC50 (Vero [5]; [13]) [µg/mL]	CC25 (CCRF-CEM [7]) [µg/mL]	other results
Nc1nc(O)c2ncn(C[C@@]3(CO)C[C@H]3CO)c2n1	10 (≈ 37.7 µM)	> 100	> 500	>100	MTC (HFF [3]): 320 µg/mL; SI (HFF [4]): 16; IC50 (HFF [6]): 19.4 µg/mL (≈ 73.1 µM)
Cc1cn(C[C@]2(CO)C[C@@H]2CO)c(=O)[nH]c1=O (stereo in doubt; 41a)	> 500		> 500	>100	IC50 (CCRF-CEM [2]; ccrf-cem): > 100 µg/mL
Nc1ncnc2c1ncn2C[C@]1(CO)C[C@@H]1CO	47 (≈ 189 µM)	> 100	120 (≈ 481 µM)	19.8 (≈ 79.4 µM)	MTC (HFF [3]): 320; SI (HFF [4]): 16; IC50 (HFF [6]): 19.8 µg/mL (≈ 79.4 µM)
Cc1cn([C@H]2C[C@H](N=[N+]=[N-])[C@@H](CO)O2)c(=O)[nH]c1=O [ZIDOVUDINE]					IC50 (CCRF-CEM [8]): 0.003 µg/mL (≈ 0.0112 µM); CC25 (CCRF-CEM [9]): 35.6 µg/mL (≈ 133 µM)
Nc1ccn(C[C@]2(CO)C[C@H]2CO)c(=O)n1	> 500	> 100	> 500	>100	
Nc1ccn(C[C@]2(CO)C[C@@H]2CO)c(=O)n1	120 (≈ 533 µM)	23.7 (≈ 105 µM)	> 500	>100	
Nc1nc(O)c2ncn(C[C@@]3(CO)C[C@@H]3CO)c2n1 (stereo in doubt; 3b)			> 500		IC50 (Vero [1]; vero): 2.2 µg/mL (≈ 8.29 µM)
Nc1nc(O)c2ncn(C/C(=C\CO)CO)c2n1	4.2 (≈ 16.7 µM)	> 100	> 500	>100	MTC (HFF [3]): 320 µg/mL; SI (HFF [4]): 100; IC50 (HFF [6]): 3.2 µg/mL (≈ 12.7 µM)
Nc1nc(O)c2ncn(C[C@@]3(CO)C[C@@H]3CO)c2n1 (stereo in doubt; 3)					IC50 (Vero [1]; vero): 0.046 µg/mL (≈ 0.173 µM); CC50 (Vero [5]): 530 µg/mL (≈ 2000 µM)
Nc1nc(N)c2ncn(CC3(CO)CC3CO)c2n1 (stereo not drawn)	29 (≈ 110 µM)	32.1 (≈ 121 µM)	> 500	>100	
Nc1nc(O)c2ncn(C[C@]3(CO)C[C@H]3CO)c2n1	0.02 (≈ 0.0754 µM)	> 100	240 (≈ 905 µM)	>100	MTC (HFF [3]): 320 µg/mL; SI (HFF [4]): 1600; IC50 (HFF [6]): 0.2 µg/mL (≈ 0.754 µM)
Cc1cn(C/C(=C/CO)CO)c(=O)[nH]c1=O	> 500	> 100	> 500	>100	
OC[C@H]1C[C@@]1(CO)Cn1cnc2c(O)ncnc21	> 500	20.1 (≈ 80.3 µM)	> 500	>100	
OC[C@@H]1C[C@@]1(CO)Cn1cnc2c(O)ncnc21	> 500	25.7 (≈ 103 µM)	> 500	>100	
Nc1nc(O)c2ncn(CC3[C@@H](CO)[C@H]3CO)c2n1 (stereo partly drawn)	> 500		> 500		
Nc1nc2c(ncn2COCCO)c(=O)[nH]1 [ACYCLOVIR]	0.81 (≈ 3.6 µM)		820 (≈ 3640 µM)		MTC (HFF [3]): > 320 µg/mL
Nc1ncnc2c1ncn2C/C(=C\CO)CO	> 500		260 (≈ 1110 µM)	>100	IC50 (CCRF-CEM [10]): > 100 µg/mL
Cc1cn(C[C@]2(CO)C[C@@H]2CO)c(=O)[nH]c1=O (stereo in doubt; 41b)					IC50 (CCRF-CEM [2]; ccrf-cem): 3.2 µg/mL (≈ 13.3 µM)
Nc1ncnc2c1ncn2C/C(=C/CO)CO	> 500	> 100	260 (≈ 1110 µM)	>100	
Nc1nc(O)c2ncn(C[C@@]3(CO)O[C@H]3CO)c2n1	14 (≈ 52.4 µM)		> 500		
Cc1cn(C/C(=C\CO)CO)c(=O)[nH]c1=O	> 500	> 100	> 500	>100	
Nc1nc(O)c2ncn(CC3[C@H](CO)[C@H]3CO)c2n1 (stereo partly drawn)	> 500		> 500		MTC (HFF [3]): 320 µg/mL; SI (HFF [4]): 1.3; IC50 (HFF [6]): 240 µg/mL (≈ 905 µM)
Nc1ncc2ncn(CC3(CO)CC3CO)c2n1 (stereo not drawn)	30 (≈ 120 µM)		> 500		
Nc1nc(O)c2ncn(C[C@@]3(CO)O[C@@H]3CO)c2n1	> 500		> 500		
Nc1nc(O)c2ncn(C/C(=C/CO)CO)c2n1	4.2 (≈ 16.7 µM)	> 100	> 500	>100	MTC (HFF [3]): >320 µg/mL; SI (HFF [4]): >6.1; IC50 (HFF [6]): 52.8 µg/mL (≈ 210 µM)
